proCasp3 act = activates human procaspase-3; P42574; recombinant procaspase-3 D3A, Ac-DEVD-pNA absorbance 405 nm; activation, % at 8.5 µM; 330,000 compounds, 0.11% hits;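 active means activation above the mean of all tested compounds plus 3 SD, cut at about 21% in these data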;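 further: 0% = DMSO alone and 100% = DMSO wells spiked with extra 5 µM PC-3 D3A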
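Assay system – Procaspase-3 D3A mutant, all three cleavage aspartates alanine · Controls – DMSO-only low control, 5 µM PC-3 D3A high control · Schedule – 1 h compound preincubation, 2 h substrate hydrolysis at 25 °C · Signal – 405 nm absorbance of p-nitroaniline, reads at 0 and 120 min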
aDG glyco act = alpha-DG glycosylation activation | 360,000 compounds, 0.22% hits | activation, % at 10 µM | Pro5-aDG cells, alpha-DG glycosylation AlphaScreen (IIH6); 0% Pro5, 100% B10-LARGE cell signal;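 active means activation of at least 8% versus controls, or a plate z-score of at least 8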;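 further: Pro5 are CHO cells carrying HIG-tagged alpha-DG that lacks glycosylation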
NR3A LBD binder = modulators (binders) of human NR3A ligand-binding domain. NR3A LBD differential scanning fluorimetry, Tm shift; 0% = protein alone, 100% = glycine-bound protein. Tm shift relative to glycine control, % at 25 µM. 340,000 compounds, 2.5% hits;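 active means melting temperature shift of at least 10% of the positive control shift, at one fixed dose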
MPTP block = inhibitors of mitochondrial permeability transition pore. isolated mouse mitochondria, Ca2+ swelling absorbance, 30 min. inhibition, % at 10 µM. 360,000 compounds, 1.4% hits. AID 602449;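 active means inhibition of 50% or more, scaled per plate between neutral and stimulator controls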;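 further: 0% = DMSO wells given calcium and 100% = 1 mM EGTA wells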
proCasp7 act = activates human procaspase-7, counter-screen for procaspase-3 activators. recombinant procaspase-7, Ac-DEVD-pNA absorbance 405 nm; D23A/D198A/D206A triple mutant, cannot self-cleave; scale: DMSO 0, 5 µM enzyme 100. activation, % at 8.5 µM. 330,000 compounds, 0.093% hits. AID 463210;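 active means percent activation above the screen-wide mean plus 3 SD, cut at about 25% in these data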
Target sequence (P55210 whole entry D23A/D198A/D206A): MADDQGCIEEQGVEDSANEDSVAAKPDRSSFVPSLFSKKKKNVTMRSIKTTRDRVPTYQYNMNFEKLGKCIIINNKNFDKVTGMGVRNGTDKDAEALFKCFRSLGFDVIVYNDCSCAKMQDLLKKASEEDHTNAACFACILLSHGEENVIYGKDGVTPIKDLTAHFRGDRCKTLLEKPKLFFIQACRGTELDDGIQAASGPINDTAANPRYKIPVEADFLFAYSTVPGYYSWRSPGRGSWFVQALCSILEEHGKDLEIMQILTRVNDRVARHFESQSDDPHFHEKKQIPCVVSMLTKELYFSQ
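Detection: p-Nitroaniline absorbance at 405 nm, read at 0 and 120 min; system: Uncleavable procaspase-7 mutant enzyme; evaluation: % activation from two-timepoint absorbance difference, scaled to controls; times: 1 h enzyme–compound preincubation and 2 h substrate reaction, both 25 °C; buffer or medium: Zinc-free HEPES pH 7.4 with 300 mM NaCl, 0.01% Triton X-100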
MPTP counter = Rhodamine 123 counter-screen of mitochondrial pore hits | shares compounds with MPTP block | isolated mitochondria, membrane potential, Rhodamine 123 fluorescence | inhibition, % at 10 µM | 5,000 compounds, 78% hits | AID 624504; in the data active means inhibition above about 22%;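 further: 0% = DMSO vehicle and 100% = positive control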
MPTP abs DR = MPTP inhibition, dose response swelling confirmation; shares compounds with MPTP block; isolated mitochondria swelling, absorbance; IC50, µM; 780 compounds, 58% hits; in the data active means IC50 below about 20 µM
MPTP cs DR = active in counter-screen for permeability transition pore inhibitors; IC50, µM; isolated mitochondria counterscreen, fluorescence read-out; 780 compounds, 49% hits; shares compounds with MPTP block; in the data active means IC50 below about 80 µM
Active calls of the source: *; i = inactive; / = no result given. A selection: hits, their analogues and other compounds. The true share with any hit is near 3.7%.

SMILES	proCasp3 act	aDG glyco act	NR3A LBD binder	MPTP block	proCasp7 act	MPTP counter	others
Clc1ccc(/C=C/c2nc3ccccc3[nH]2)c(Cl)c1	2	0	17*	86*	-12	79*
Cc1ccc(N=Cc2cc(Cc3ccccc3Cl)cc([N+](=O)[O-])c2O)c(O)c1	-1	1	-4	84*	-28	53*
COCCNC(=O)C1(C)CCCN(C(=O)c2ccc(C#N)cc2)C1 (configuration not stated)	/	0	/	0	/	/
O=C(NNS(=O)(=O)c1ccc(F)cc1F)C1Cc2c(ccc3ccccc23)O1 (configuration not stated)	-8	0	-2	73*	-2	52*
Cc1cc(/C=C2\Sc3ccccc3N2C)cc(C)[n+]1CC1CCCO1 (configuration not stated)	/	3	-1	75*	/	84*
CN1CCN(C2Cc3ccccc3Sc3ccc(Cl)cc32)CC1 (configuration not stated)	6	0	3	87*	2	-7	MPTP abs DR=6.8*;MPTP cs DR=45*
Cc1cc(Nc2ccccc2)nc(NCc2ccccc2)n1	5	1	-6	90*	-4	92*
O=C(CN1C(=O)C2C3C=CC(C4CC34)C2C1=O)OCC(=O)c1ccccc1 (configuration not stated)	4	1	-1	0	-3	/
CCCCCn1c(-c2ccco2)nc2nc3ccccc3nc21	5	0	0	-3	7	/
COc1cc(C2c3cc4c(cc3C3OC(=O)C2C3CO)OCO4)cc(OC)c1OC (configuration not stated)	/	0	/	0	/	/
COc1ccc([N+](=O)[O-])cc1NC(=S)NC(C)=O	5	1	-4	-1	-3	/
CCN(Cc1ccccc1)S(=O)(=O)c1ccc(C(=O)N(CCCN(C)C)c2nc3cc4c(cc3s2)OCCO4)cc1	1	1	-3	59*	6	-14
S=C(NCc1ccccc1)NCc1cccc(CNC(=S)NCc2ccccc2)c1	4	0	20*	84*	3	78*
O=C(c1ccccc1C(=O)N1CCN(c2ccccc2F)CC1)N1CCN(c2ccccc2F)CC1	0	0	-1	-6	-6	/
O=C(Nc1ccccc1)C1C(c2ccccc2)C1(Cl)Cl (configuration not stated)	-3	0	-7	4	1	/
C[C@@H]1CCCCCCCCC(=O)OCCN(C(=O)OC(C)(C)C)[C@H](C)CCCCCCCCC(=O)OCCN(C(=O)OC(C)(C)C)[C@H](C)CCCCCCCCC(=O)OCCN(C(=O)OC(C)(C)C)[C@H](C)CCCCCCCCC(=O)OCCN1C(=O)OC(C)(C)C	8	0	-1	-3	6	/
CCOC(=O)c1cc([N+](=O)[O-])sc1NC(=O)c1ccc(S(=O)(=O)N2CC3(C)CC2CC(C)(C)C3)cc1 (configuration not stated)	-2	0	1	91*	7	4	MPTP abs DR=2.4*;MPTP cs DR=<2.5*
Nc1ccccc1C#Cc1ccccc1	9	0	-10	-1	2	/
CSc1nc2ccc(NC(=O)c3ccc(=O)[nH]c3)cc2s1	2	0	-5	-1	3	/
O=C(Nc1ccc(Br)cc1)Nc1ccccc1F	3	0	5	80*	-5	90*
CCOc1ccccc1NC(=O)COc1coc(CN2CCCc3ccccc32)cc1=O	-4	0	2	2	1	/
Cc1c(CC(Cl)(Cl)Cl)c2c(n1O)CC(C)(C)CC2=O	1	0	-4	72*	-11	47*
COc1cc(CNCCc2c[nH]c3ccccc23)ccc1OCc1ccccc1F	-2	0	-4	1	1	/
CSc1nc2ccc(NS(=O)(=O)c3ccc(Br)s3)cc2s1	-1	0	10	84*	0	75*
CCOC(=O)N1CCN(c2ccc(N3C(=O)CCCC3=O)cc2[N+](=O)[O-])CC1	-5	0	-2	2	-16	/
CCN1/C(=C/c2ccc3cc(C)cc(C)c3[n+]2CC)Sc2cc(C)ccc21	/	2	-3	87*	/	97*
O=C(Cc1ccccn1)c1ccncc1	/	0	-1	-1	/	/

Screening results (PubChem BioAssay)
